Tested on: MS2 coat protein
Experiment: apparent Kd, MS2 coat protein; higher = weaker binding; RNA-MaP array
Outline: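 For each design, the apparent Kd is the median of binding-curve fits across its clusters. Designs measured on fewer than 10 clusters were dropped. The RNAs were transcribed from sequenced DNA templates on an Illumina sequencing chip and incubated at room temperature, with or without input ligand, with fluorescently labeled MS2 coat protein at 1.5 nM to 3 μM.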

[1] = designed as: OFF switch for flavin mononucleotide, no ligand
[2] = ligand present: flavin mononucleotide, designed as: OFF switch for flavin mononucleotide
[3] = designed as: ON switch for flavin mononucleotide, no ligand
[4] = ligand present: flavin mononucleotide, designed as: ON switch for flavin mononucleotide

| Sequence | apparent Kd [1] | apparent Kd [2] | apparent Kd [3] | apparent Kd [4] | also measured |
| --- | --- | --- | --- | --- | --- |
| UAAUGCAUAACAUGAGGAUCACCCAUGUAGUAAAAUGGUGGUUAGGAUAUAGCACGUGAAUCGACCUAGAAGGAACGUCCUUAC | 33.3 nM | 30 nM | – | – | – |
| AACAAGUAGGAGAAGGUAGAUGAGACUGUGCACUAAGGAUAUCCAUACAUGAGGAUCACCCAUGUCUGGACUAGUAUAUGGACA | 5.74 nM | 5.69 nM | – | – | – |
| AUUUUGGGAGGAUAUACAUGAGGAUCACCCAUGUUUUAGAACGUAAGAGAAUCCGGAGGUAGAAGGCCCUUCUG | 180 nM | 212 nM | – | – | – |
| UCCUUACACAUGAGGAUCACCCAUGUAUCCACAGGUUGAGGGCAGGAUAUACAUAAUUUGACCUUGUAGAAGGGCCUGACAAAA | 213 nM | 103 nM | – | – | – |
| CACAAGUCGUAGGAUAUCACCACAAAUAGCUGCUGAGAAGGACGGACAUGAGGAUCACCCAUGUGUUCCGCAAU | 14.8 nM | 23.8 nM | – | – | – |
| GAGGCGAAGGAGAAGGCCGCCAGUAAAGGUGACCGUAACAUGAGGAUCACCCAUGUGGAAUAAACGGAGGAUAUCCCUUCUCAG | 19 nM | 21.8 nM | – | – | – |
| UAACCGUGAGGAUAUACAUGAGGAUCACCCAUGUGGUUUUGCUGCGCACAUACUUUAUGUAGAAGGCACAACUG | 50 nM | 59.9 nM | – | – | – |
| AAUCCUAAUGUCAGGAUAUUGCAGAAGCCAGAACACAAGAAGGGACAUGAGGAUCACCCAUGUAUAGUCACAUA | 22.4 nM | 59.1 nM | – | – | – |
| CCCAGAUGCUAGAAGGCCUACAUGAGGAUCACCCAUGUAUCCGCUAUCCACACACGCAGGCGGCAGGAGGAUAUAGACGAAGGA | – | – | 8.84 nM | 6.63 nM | – |
| ACAUGGAGGACAGGAUAUCCAUCUGGCCACCACGGAGAAGGGUCCACCCGACAUGAGGAUCACCCAUGUAUCAACGUGAUGAGU | – | – | 23 nM | 18.1 nM | – |
| GUACAUUUUGCAGGAUAUGUUCAAUACAUGAGGAUCACCCAUGUUCCCUGCUCGGGUCGAGCAUAACAGAAGGGCACUAUAUGU | – | – | 28.9 nM | 12.1 nM | – |
| GCUCAGGAAGGAUAUACUGAAGCUAACAUGAGGAUCACCCAUGUCCUAGGUAAGUAUCUGGUAGAAGGUCCGCGUA | 24.9 nM | 32.5 nM | – | – | – |
| AUCUGGUUACAAGGAUAUCCAAUGUAAACAAUAGGAGAAGGAGUGAAAAGACCUAGGAAAACAUGAGGAUCACCCAUGUAAUUA | – | – | 111 nM | 39.1 nM | – |
| AGAUCACAUGAGGAUCACCCAUGUCAGGAACUAAGGUACGCUAGAAGGCCGGAUAUGCGGGAAGCGGAGGAUAUAGCAAGCAUC | – | – | 40.8 nM | 19.6 nM | – |
| CUUCAGGCGGAGGAUAUCUUACAGUUAUCGUACAGAGAAGGCCGCACAUGAGGAUCACCCAUGUCAGGCGACUU | 29.8 nM | 162 nM | – | – | – |
| GCAGGCGUUAAGAAGGUUCUCCCACAUGAGGAUCACCCAUGUUGACAUGCUAGAGUCAUUACAAGAAAGGAUAUUAGCGAAUUG | – | – | 114 nM | 25.8 nM | – |
| CAAUGGACGGUAGGAUAUGUACUAGAGAAGCAGACAGAAGGACCUAGUCCGACAUGAGGAUCACCCAUGUGAAACCCGGUCCAG | 6.83 nM | 6.44 nM | – | – | – |
| AAAUCAAAGCAGAAGGAACAAUAAGCAUAAAGGUUAGGAUAUGCGUCAACGCAAAGUACAUGAGGAUCACCCAUGUUUAUAAGC | – | – | 7.37 nM | 6.77 nM | – |
| AGUGGACUGAGGCAGGAUAUCUAUUCAGGAACAUGAGGAUCACCCAUGUCAUGAAAUGACUCGUGAGAGAAGGGCCGUCAACUUAU | – | – | 22.9 nM | 29.5 nM | – |
| UGAUCAGAACAGAAGGAGUAGUCUGCCUUGCUACUAGGAUAUGUUACAUGAGGAUCACCCAUGUGUUUAGGAUUGCCAUAAAGG | – | – | 13.1 nM | 9.08 nM | – |

| Sequence | apparent Kd [1] | apparent Kd [2] | apparent Kd [3] | apparent Kd [4] | also measured |
| --- | --- | --- | --- | --- | --- |
| GGACCAAGGAGGGAGGAUAUCACAUACAAAACAUGAGGAUCACCCAUGUAGAAGAGACAAGAUACAGAGAAGGCCCAGAAAUAAAA | – | – | 14 nM | 9.27 nM | – |
| CGUAAUGCACUAGGAUAUGUUGUAUAUACAACGACAGAAGGAGUUCCACAUGAGGAUCACCCAUGUCCAAACCAAUACUCAUCG | – | – | 78.2 nM | 64 nM | – |
| GAAGAACCCGGAGGAUAUGCAAAGGAACAUGAGGAUCACCCAUGUUUCUUUCGGAAAUCUAGUGAGCAGAAGGCCGAAAGGAAC | – | – | 13.1 nM | 7.95 nM | – |
| UACCUUAGCAACAUGAGGAUCACCCAUGUUUGGUGGCGAAUUAGAAGGGACAGCAUUUAUACAAGUCAGGAUAUAAUUUAGGGA | 16.5 nM | 11.6 nM | – | – | – |
| AUAGGGCGACAGAAGGGCAGUGCACGCAUUGCUGCAGGAUAUGUGGUCCACAUGAGGAUCACCCAUGUAGUAAUAUCUUGUAGU | – | – | 104 nM | 71.2 nM | – |
| GAUAGUGAUCCGGGUUACAUGAGGAUCACCCAUGUUACAAAUAGAAGGUCAGAACAAAAUUGAAAGAAGGAUAUAUUUUCAUUG | 44.1 nM | 39.6 nM | – | – | – |
| AGUAAAGUAGAAGGAUAUCACGAACAUGAGGAUCACCCAUGUUAAGAUCGGCGUGAGACAACAGAUGAGAAGGACUAAUAUGCU | 10.9 nM | 10.2 nM | – | – | – |
| AAGGAACAUGAGGAUCACCCAUGUGCUUGCCAGCAAGGAUAUGGUUGUGACAUCUAUAUGCCAGAAGGUGCCGGAC | – | – | 286 nM | 85.6 nM | – |
| CCACGGAGUUUAGGAUAUGUCGGCUUGGAGUUUACAGAAGGAAAUUGCGCAGCCACAUGAGGAUCACCCAUGUUCGGAAAUACG | – | – | 31 nM | 21.4 nM | – |
| GGCGUGUACACAGGAUAUGAUACAUGAGGAUCACCCAUGUUCGCGCUGGAUCUACGUGAGAACGAUCAGAAGGGUGCUGCAGGG | – | – | 398 nM | 229 nM | – |
| AGUUGAGGAGGAUAUACAUGAGGAUCACCCAUGUGACUGUGUCUGUUGCGCUGGAUCGGUAGAAGGCCUUAGUA | 12.2 nM | 16.4 nM | – | – | – |
| UUCGACCACGAGAAGGUGACGAAGGCCGAUUGUCAAGGAUAUCGACACAUGAGGAUCACCCAUGUCAGAGCGGGACUAACUAAA | – | – | 22.6 nM | 12.8 nM | – |
| AGAAGUCCAGACUACACGUGGAAAAGCGAUACCAGACUCAUAGGUGUCCCUUGGCAGCGCGUAACAUGAGGAUCACCCAUGUGAU | – | – | – | – | apparent Kd (designed as: OFF switch for theophylline, no ligand): 142 nM; apparent Kd (ligand present: theophylline, designed as: OFF switch for theophylline): 139 nM |
| AACAAGGACAGAGGAUAUAUCAACAUUGAAGUAAUAGAAGGCUGAGAGAAUGAGACUCAUAAACAUGAGGAUCACCCAUGUAAC | 82.2 nM | 81.4 nM | – | – | – |
| GGGCCACAUAAGAAGGUGAGCCACAGCGGCGUUCAAGGAUAUUAUAGGUAACCCACCAGACAUGAGGAUCACCCAUGUAGUGUC | – | – | 36.7 nM | 25.2 nM | – |
| CAAAUGAGAGGAUAUACAAUUAGAUUUCAAAGUCACAUCAGACAUGAGGAUCACCCAUGUAGAAGGCUCGGAUA | 23.7 nM | 193 nM | – | – | – |
| GUUUCGUCAGGAUAUGCUUAAGAAGUCUUCUCACCGGACUUGCAGAAGGGACAUGAGGAUCACCCAUGUGGUAA | 36.5 nM | 167 nM | – | – | – |
| GGAUAACCGAAGAAGGAGGUUUGUAUGGAAUACCUAGGAUAUUCGCGAGCGUGGGCCACAUGAGGAUCACCCAUGUCGGCAGUU | 12.8 nM | 10.4 nM | – | – | – |
| AAGGUCCAAGAGAAGGCGCUCAUGGGAUCAAGACAUGAGGAUCACCCAUGUUGGCGCAGCACAAGCGAGGAUAUCUCCACCGGC | – | – | 420 nM | 330 nM | – |

Reference: the EternaBench riboswitch data
